According to ChEMBL document CHEMBL1125518, “Sulfonylureas: a new class of cancer chemotherapeutic agents” (1992):

Key:
Assay type in all cases: functional
6C3HED [1] = experiment: Inhibition of tumor growth of 6C3HED lymphosarcoma tumor cell line in mice at a dose of 150 mg/kg given orally(daily x 8); conditions: Mus musculus, po
Procedure, shortened: (§1)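 C3H mice received subcutaneous 1-2 mm 6C3HED lymphosarcoma fragments, which grew for 1 day before treatment. The agent was suspended in 2.5% emulphor and given by oral gavage once daily on days 2-9. On day 10, intact tumors were measured by calipers to estimate tumor weight. Percent inhibition was taken from treated versus untreated control tumor weights, mostly with 10 mice per group.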

6C3HED [2] = experiment: Inhibition of tumor growth of 6C3HED lymphosarcoma tumor cell line in mice at a dose of 300 mg/kg given orally (daily x 8); conditions: Mus musculus, route oral; procedure, shortened: as §1
CX-1 = experiment: Inhibition of tumor growth of CX-1 cell line at 600 mg/kg; conditions: Homo sapiens
Mus musculus = experiment: Lethal dose against C3H mouse with subcutaneously implanted 6C3HED lymphosarcoma; conditions: sc
Procedure, shortened: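 C3H mice bearing subcutaneously implanted 6C3HED lymphosarcoma fragments (1-2 mm), grown 1 day before treatment. Compound suspended in 2.5% emulphor and given po by gavage daily × 8 (days 2-9). Deaths from drug toxicity were recorded to give the lethal dose.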

6C3HED [3] = experiment: Inhibition of tumor growth of 6C3HED lymphosarcoma tumor cell line in mice at a dose of 200 mg/kg given orally(daily x 8); conditions: Mus musculus, po; procedure, shortened: as §1

| SMILES | inhibition in vivo at 150 mg/kg (6C3HED [1]) [%] | inhibition in vivo at 300 mg/kg (6C3HED [2]) [%] | inhibition in vivo at 600 mg/kg (CX-1) [%] | LD50 (Mus musculus) [mg/kg] | inhibition in vivo at 200 mg/kg (6C3HED [3]) [%] |
| --- | --- | --- | --- | --- | --- |
| CC(C)c1ccc(S(=O)(=O)NC(=O)Nc2ccc(Cl)cc2)s1 | 42 | 63 | – | – | – |
| COc1ccc(S(=O)(=O)NC(=O)Nc2ccc(Cl)cc2)s1 | 93 | 100 | 62 | 450 | – |
| O=C(Nc1ccc(Cl)cc1)NS(=O)(=O)c1scc2c1CCCC2 | 0 | 15 | – | – | – |
| CCc1ccc(S(=O)(=O)NC(=O)Nc2ccc(Cl)cc2)[nH]1 | – | 56 | – | – | – |
| CSc1ccc(S(=O)(=O)NC(=O)Nc2ccc(Cl)cc2)s1 | 29 | 62 | – | – | – |
| CCc1ccc(S(=O)(=O)NC(=O)Nc2ccc(Cl)cc2)o1 | 57 | 80 | – | – | – |
| CC(C)(C)c1ccc(S(=O)(=O)NC(=O)Nc2ccc(Cl)cc2)s1 | 7 | 10 | – | – | – |
| CCOc1ccc(S(=O)(=O)NC(=O)Nc2ccc(Cl)cc2)s1 | 69 | 96 | – | – | – |
| COc1csc(S(=O)(=O)NC(=O)Nc2ccc(Cl)cc2)c1 | 36 | 69 | – | – | – |
| CCc1csc(S(=O)(=O)NC(=O)Nc2ccc(Cl)cc2)c1 | 55 | 93 | – | – | – |
| O=C(Nc1ccc(Cl)c(Cl)c1)NS(=O)(=O)c1cc2c(s1)CCCC2 | – | – | – | – | 44 |
| CCc1ccsc1S(=O)(=O)NC(=O)Nc1ccc(Cl)cc1 | 21 | 25 | – | – | – |
| O=C(Nc1ccc(Cl)cc1)NS(=O)(=O)c1scc2c1CCC2 | 36 | 51 | – | – | – |
| Cc1cc(S(=O)(=O)NC(=O)Nc2ccc(Cl)cc2)sc1C | 42 | 73 | – | – | – |
| CCc1sc(S(=O)(=O)NC(=O)Nc2ccc(Cl)cc2)cc1C | 26 | 58 | – | – | – |
| CCCc1ccc(S(=O)(=O)NC(=O)Nc2ccc(Cl)cc2)s1 | 38 | 39 | – | – | – |
| CCc1ccc(S(=O)(=O)NC(=O)Nc2ccc(Cl)cc2)s1 | 57 | 89 | – | – | – |
| Cc1ccc(S(=O)(=O)NC(=O)Nc2ccc(Cl)c(Cl)c2)s1 | 24 | 61 | – | – | – |
| O=C(Nc1ccc(Cl)cc1)NS(=O)(=O)c1cc(Br)c(Br)s1 | 25 | 52 | – | – | – |
| O=C(Nc1ccc(Cl)cc1)NS(=O)(=O)c1cc2c(s1)CCC2 | 16 | 16 | – | – | – |
| O=C(Nc1ccc(Cl)cc1)NS(=O)(=O)c1ccc(Cl)s1 | 58 | 89 | – | – | – |
| O=C(Nc1ccc(Cl)cc1)NS(=O)(=O)c1cccs1 | 16 | 66 | – | – | – |
| CCCOc1ccc(S(=O)(=O)NC(=O)Nc2ccc(Cl)cc2)s1 | 44 | 63 | – | – | – |
| Cc1ccsc1S(=O)(=O)NC(=O)Nc1ccc(Cl)cc1 | 17 | 62 | – | – | – |
